Measured values as given in paper PMC9520214 (Heliyon, 2022).
“And” between values parts separate entries of the source, which are not always exact repeats. Equal values may be shown once. Read-outs that look alike come from different tables or passages of the source.

Experiments:
Type in all cases: biochemical
hCA I = hCA I (Homo sapiens, UniProt P00915); assay: hCA I esterase activity inhibition assay; details: for fold increase of hCA I inhibition relative to complex 2: ratio of Ki values, versus complex 2
Chain of hCA I (P00915 whole entry): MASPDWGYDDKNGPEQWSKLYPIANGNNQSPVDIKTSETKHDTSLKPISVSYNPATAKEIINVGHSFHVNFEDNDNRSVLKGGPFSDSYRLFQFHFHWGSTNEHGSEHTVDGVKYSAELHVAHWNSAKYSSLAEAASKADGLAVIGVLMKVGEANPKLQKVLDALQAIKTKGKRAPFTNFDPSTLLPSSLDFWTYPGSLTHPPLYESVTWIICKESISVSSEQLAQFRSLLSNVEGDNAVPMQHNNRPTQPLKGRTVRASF

hCA II = hCA II (Homo sapiens, UniProt P00918); assay: hCA II esterase activity inhibition assay
Method in brief: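 hCA II purified from expired human erythrocytes by Sepharose-4B-L-tyrosine-sulfanilamide affinity chromatography; purity checked by SDS-PAGE; protein quantified against a bovine serum albumin standard. Esterase activity followed spectrophotometrically as p-nitrophenylacetate hydrolysis to p-nitrophenolate, absorbance change at 348 nm over 3 min at 25 °C. Inhibitor and substrate concentrations varied; IC50 and Ki derived, inhibition type from Lineweaver-Burk plots.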

AChE = AChE (Electrophorus electricus, UniProt O42275); assay: biochemical
Chain of AChE (O42275 24-633): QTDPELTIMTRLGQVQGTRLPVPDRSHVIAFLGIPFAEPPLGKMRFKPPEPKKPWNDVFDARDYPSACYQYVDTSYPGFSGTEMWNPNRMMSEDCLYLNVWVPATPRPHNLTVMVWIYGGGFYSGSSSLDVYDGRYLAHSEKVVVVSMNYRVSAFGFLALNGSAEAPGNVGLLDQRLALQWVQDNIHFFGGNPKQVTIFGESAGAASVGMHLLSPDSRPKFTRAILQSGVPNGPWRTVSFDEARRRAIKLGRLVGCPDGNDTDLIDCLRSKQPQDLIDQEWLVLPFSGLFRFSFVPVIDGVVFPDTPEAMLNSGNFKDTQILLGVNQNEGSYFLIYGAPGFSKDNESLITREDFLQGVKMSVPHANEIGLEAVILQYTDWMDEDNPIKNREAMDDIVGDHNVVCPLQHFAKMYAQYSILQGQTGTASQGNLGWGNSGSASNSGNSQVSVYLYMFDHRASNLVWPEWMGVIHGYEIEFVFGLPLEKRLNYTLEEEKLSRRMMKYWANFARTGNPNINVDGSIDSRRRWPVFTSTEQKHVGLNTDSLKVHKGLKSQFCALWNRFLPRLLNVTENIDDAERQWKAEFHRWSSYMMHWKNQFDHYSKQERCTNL

[1] = read-out: Ki hCA I, Lineweaver-Burk, hCA I from human erythrocytes
[2] = read-out: Ki hCA II, Lineweaver-Burk, hCA II from human erythrocytes

Compound: dibromo[1,3-dibenzylbenzimidazol-2-ylidene]triphenylphosphine palladium(II) [Complex 5]
- Ki (hCA I; [1]): 40.3 ± 2 nM
- Ki (hCA II; [2]): 15 nM and 15.3 nM
- Ki (AChE; read-out: Ki AChE, Lineweaver-Burk, AChE from Electrophorus electricus): 23.1 ± 2.6 nM

Compound: dibromo[1,3-dibenzylbenzimidazol-2-ylidene]pyridinepalladium(II) [Complex 2]
- Ki (hCA I; [1]): 28.4 ± 1.2 nM
- Ki (hCA II; [2]): 8.3 ± 1.8 nM
- fold more effective AChE inhibition than donepezil (AChE): 1.49 fold
- fold more effective AChE inhibition than tacrine (AChE): 1.76 fold

Compound: dibromo[1,3-dibenzylbenzimidazol-2-ylidene]morpholinepalladium(II) [Complex 6]
- Ki (hCA I; [1]): 16.9 ± 0.3 nM
- Ki (hCA II; [2]): 12 nM and 12.1 nM

Compound: c1ccc(Cn2c[n+](Cc3ccccc3)c3ccccc32)cc1 [Compound 1, 1,3-dibenzylbenzimidazolium chloride]
- IC50 (hCA I): 116 nM
- Ki (hCA I): 68.5 ± 11.5 nM
- IC50 (hCA II): 69.3 nM
- Ki (hCA II): 49.3 ± 6.5 nM
- IC50 (AChE): 86.6 nM
- Ki (AChE): 64 nM and 64.1 nM

Compound: dibromo[1,3-dibenzylbenzimidazol-2-ylidene]-3-chloropyridinepalladium(II) [Complex 3]
- fold increase of hCA I inhibition relative to complex 2 (hCA I): 2.83 fold
- Ki (hCA I; [1]): 10 ± 1.4 nM
- Ki (hCA II; [2]): 7.7 ± 0.6 nM

Compound: dibromo[1,3-dibenzylbenzimidazol-2-ylidene]-2-aminopyridinepalladium(II) [Complex 4]
- fold increase of hCA I inhibition relative to complex 2 (hCA I): 2.83 fold
- Ki (hCA I; [1]): 18.1 ± 3 nM
- Ki (hCA II; [2]): 19.7 ± 1.9 nM
